Measured values from different studies.
Compare with care: the assays were run in different laboratories.
LRRK2: Leucine-rich repeat serine/threonine-protein kinase 2 (LRRK2, Homo sapiens, UniProt Q5S007)
LRRK2 G2019S: Leucine-rich repeat serine/threonine-protein kinase 2 (LRRK2, Homo sapiens, UniProt Q5S007, G2019S)

SMILES | target | observed | action | technique | tested at | quantity | value
C[C@]1(O)CCCN(c2nc(Nc3ccc(S(=O)(=O)N[C@H]4CC[C@H](CN5CCN(c6ccc(C7CCC(=O)NC7=O)cc6F)CC5)CC4)cc3F)ncc2C(F)(F)F)C1 (stereo partly drawn) | LRRK2 | binding |  | competition with immobilised ligand | 1 µM | remaining binding | 97%
Cc1ccc(NC(=O)c2ccnc(C(F)(F)F)c2)cc1-c1cc(OCCO)nc(N2CCOCC2)c1 | LRRK2 G2019S | binding |  |  | 1 µM | remaining binding | 100%
CC#CC(=O)N1CCC[C@H]1c1nc(-c2ccc(C(=O)Nc3ccccn3)cc2)c2c(N)nccn12 | LRRK2 G2019S | enzyme activity | inhibitor |  | 1 µM | inhibition | 0%
CN1CCN(C(=O)c2ccc(NC(=O)Nc3ccc(N(C)c4ccnc(Nc5ccc(CS(C)(=O)=O)cc5)n4)cc3)cc2)CC1 | LRRK2 G2019S | binding |  |  | 1 µM | remaining binding | 71%
C#Cc1cc(-c2cc(Nc3nc(N[C@@H](C)c4ccc(F)cn4)ncc3Cl)n[nH]2)ccc1C=O | LRRK2 G2019S | enzyme activity | inhibitor |  | 0.2 µM | inhibition | 23%
COc1ccc2[nH]c3c4[nH]c5ccc(OC)cc5c4c4c(c3c2c1)C(=O)NC4=O | LRRK2 G2019S | binding |  |  | 1 µM | remaining binding | 2.6%
C[C@]1(O)CCCN(c2nc(Nc3ccc(S(=O)(=O)N[C@H]4CC[C@H](CN5CCN(c6ccc(C7CCC(=O)NC7=O)cc6F)CC5)CC4)cc3Cl)ncc2C(F)(F)F)C1 (stereo partly drawn) | LRRK2 | binding |  | competition with immobilised ligand | 1 µM | remaining binding | 21%
CCCCC(=O)Nc1ccc(-c2ccc3ncn(CCC)c(=O)c3c2)cn1 | LRRK2 | binding |  | competition with immobilised ligand | 0.5 µM | remaining binding | 100%
CNS(=O)(=O)c1ccc(Nc2ncc(C(F)(F)F)c(N3CCC[C@](C)(O)C3)n2)c(C)c1 | LRRK2 G2019S | binding |  | competition with immobilised ligand | 1 µM | remaining binding | 13%
C1=C/COCc2cc(ccc2OCCN2CCCC2)Nc2nccc(n2)-c2cccc(c2)COC/1 | LRRK2 G2019S | binding |  |  | 0.1 µM | remaining binding | 100%
Cc1cc(S(=O)(=O)N[C@H]2CC[C@H](CN3CCN(c4ccc(C5CCC(=O)NC5=O)cc4F)CC3)CC2)ccc1Nc1ncc(C(F)(F)F)c(N2CCC[C@](C)(O)C2)n1 (stereo partly drawn) | LRRK2 | binding |  | competition with immobilised ligand | 1 µM | remaining binding | 6.6%
Cc1cc(O)c(-c2ccc([C@@H](C)CN(C)C)cc2)c2c1[nH]c(=O)c1sccc12 | LRRK2 | enzyme activity | inhibitor |  | 0.1 µM | inhibition | -15.8%
